Measurements from different studies.
Target: Aurora kinase B (AURKB, Homo sapiens, UniProt Q96GD4)

SMILES	test	conditions	endpoint	value
Cn1cc(-c2cccc(N3CCc4c(sc5c4CC(C)(C)C5)C3=O)c2CO)cc(Nc2ccncn2)c1=O	enzyme activity, inhibitor	1 µM	inhibition	6%
COc1ncccc1-c1cnn2ccc(N3CCN(C(=O)OC(C)C)CC3)nc12	binding, competition with immobilised ligand	1 µM	remaining binding	58%
O=c1[nH]c2ccccc2n1C1CCN(Cc2ccc(-c3[nH]c4cc5ncnc5cc4nc3-c3ccccc3)cc2)CC1	enzyme activity	0.5 µM	remaining activity	98.7%
C#Cc1n[nH]c2c(-c3cn([C@@H](C)c4ccccn4)c(=O)[nH]c3=O)cc(F)cc12	enzyme activity, inhibitor	0.1 µM	inhibition	4.9%
Nc1ncc(-c2nc(N3CCOCC3)nc(N3CCOCC3)n2)c(C(F)F)n1	binding, competition with immobilised ligand	10 µM	remaining binding	91%
N#CC1(c2ccccn2)CCN(Cc2cc(C(=O)O)c(=O)n3ccccc23)CC1	cell-free assay, competition with immobilised ligand	1 µM	remaining binding	76%
C#Cc1n[nH]c2c(-c3cn([C@@H](C)c4ccccc4)c(=O)[nH]c3=O)cc(F)cc12	enzyme activity, inhibitor	0.1 µM	inhibition	0.1%
Cn1cncc1[C@](O)(COc1ccc(C#N)cc1-c1ccc(OC(F)(F)F)cc1)c1ccc(C#N)cc1	cell-free assay, competition with immobilised ligand	1 µM	remaining binding	100%
CC(C)(C)c1cc(C=C(C#N)C#N)cc(Br)c1O	enzyme activity, inhibitor	0.5 µM	remaining activity	97.1%
